# Assay results reported in ChEMBL document CHEMBL1641559, “Facile synthesis and biological evaluation of 3,3-diphenylpropanoyl piperazines as T-type calcium channel blockers” (Bioorg Med Chem Lett, 2011).
# Target: T1, Voltage-dependent T-type calcium channel subunit alpha-1G (Homo sapiens, UniProt O43497)
# Assay: Inhibition of T-type alpha1G calcium channel
# How it was run: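 HEK293 cells stably expressing α1G and Kir2.1 were seeded at 4 × 10⁴ cells/well and used the next day. They were loaded with 5 µM fluo3/AM and 0.001% Pluronic F-127 for 60 min at room temperature in Hepes buffer (pH 7.4). Channels were activated by 70 mM KCl depolarization in buffer containing 10 mM CaCl₂, and the rise in intracellular Ca²⁺ was read by fluorescence (FDSS6000).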
# T1 sequence (O43497 whole entry): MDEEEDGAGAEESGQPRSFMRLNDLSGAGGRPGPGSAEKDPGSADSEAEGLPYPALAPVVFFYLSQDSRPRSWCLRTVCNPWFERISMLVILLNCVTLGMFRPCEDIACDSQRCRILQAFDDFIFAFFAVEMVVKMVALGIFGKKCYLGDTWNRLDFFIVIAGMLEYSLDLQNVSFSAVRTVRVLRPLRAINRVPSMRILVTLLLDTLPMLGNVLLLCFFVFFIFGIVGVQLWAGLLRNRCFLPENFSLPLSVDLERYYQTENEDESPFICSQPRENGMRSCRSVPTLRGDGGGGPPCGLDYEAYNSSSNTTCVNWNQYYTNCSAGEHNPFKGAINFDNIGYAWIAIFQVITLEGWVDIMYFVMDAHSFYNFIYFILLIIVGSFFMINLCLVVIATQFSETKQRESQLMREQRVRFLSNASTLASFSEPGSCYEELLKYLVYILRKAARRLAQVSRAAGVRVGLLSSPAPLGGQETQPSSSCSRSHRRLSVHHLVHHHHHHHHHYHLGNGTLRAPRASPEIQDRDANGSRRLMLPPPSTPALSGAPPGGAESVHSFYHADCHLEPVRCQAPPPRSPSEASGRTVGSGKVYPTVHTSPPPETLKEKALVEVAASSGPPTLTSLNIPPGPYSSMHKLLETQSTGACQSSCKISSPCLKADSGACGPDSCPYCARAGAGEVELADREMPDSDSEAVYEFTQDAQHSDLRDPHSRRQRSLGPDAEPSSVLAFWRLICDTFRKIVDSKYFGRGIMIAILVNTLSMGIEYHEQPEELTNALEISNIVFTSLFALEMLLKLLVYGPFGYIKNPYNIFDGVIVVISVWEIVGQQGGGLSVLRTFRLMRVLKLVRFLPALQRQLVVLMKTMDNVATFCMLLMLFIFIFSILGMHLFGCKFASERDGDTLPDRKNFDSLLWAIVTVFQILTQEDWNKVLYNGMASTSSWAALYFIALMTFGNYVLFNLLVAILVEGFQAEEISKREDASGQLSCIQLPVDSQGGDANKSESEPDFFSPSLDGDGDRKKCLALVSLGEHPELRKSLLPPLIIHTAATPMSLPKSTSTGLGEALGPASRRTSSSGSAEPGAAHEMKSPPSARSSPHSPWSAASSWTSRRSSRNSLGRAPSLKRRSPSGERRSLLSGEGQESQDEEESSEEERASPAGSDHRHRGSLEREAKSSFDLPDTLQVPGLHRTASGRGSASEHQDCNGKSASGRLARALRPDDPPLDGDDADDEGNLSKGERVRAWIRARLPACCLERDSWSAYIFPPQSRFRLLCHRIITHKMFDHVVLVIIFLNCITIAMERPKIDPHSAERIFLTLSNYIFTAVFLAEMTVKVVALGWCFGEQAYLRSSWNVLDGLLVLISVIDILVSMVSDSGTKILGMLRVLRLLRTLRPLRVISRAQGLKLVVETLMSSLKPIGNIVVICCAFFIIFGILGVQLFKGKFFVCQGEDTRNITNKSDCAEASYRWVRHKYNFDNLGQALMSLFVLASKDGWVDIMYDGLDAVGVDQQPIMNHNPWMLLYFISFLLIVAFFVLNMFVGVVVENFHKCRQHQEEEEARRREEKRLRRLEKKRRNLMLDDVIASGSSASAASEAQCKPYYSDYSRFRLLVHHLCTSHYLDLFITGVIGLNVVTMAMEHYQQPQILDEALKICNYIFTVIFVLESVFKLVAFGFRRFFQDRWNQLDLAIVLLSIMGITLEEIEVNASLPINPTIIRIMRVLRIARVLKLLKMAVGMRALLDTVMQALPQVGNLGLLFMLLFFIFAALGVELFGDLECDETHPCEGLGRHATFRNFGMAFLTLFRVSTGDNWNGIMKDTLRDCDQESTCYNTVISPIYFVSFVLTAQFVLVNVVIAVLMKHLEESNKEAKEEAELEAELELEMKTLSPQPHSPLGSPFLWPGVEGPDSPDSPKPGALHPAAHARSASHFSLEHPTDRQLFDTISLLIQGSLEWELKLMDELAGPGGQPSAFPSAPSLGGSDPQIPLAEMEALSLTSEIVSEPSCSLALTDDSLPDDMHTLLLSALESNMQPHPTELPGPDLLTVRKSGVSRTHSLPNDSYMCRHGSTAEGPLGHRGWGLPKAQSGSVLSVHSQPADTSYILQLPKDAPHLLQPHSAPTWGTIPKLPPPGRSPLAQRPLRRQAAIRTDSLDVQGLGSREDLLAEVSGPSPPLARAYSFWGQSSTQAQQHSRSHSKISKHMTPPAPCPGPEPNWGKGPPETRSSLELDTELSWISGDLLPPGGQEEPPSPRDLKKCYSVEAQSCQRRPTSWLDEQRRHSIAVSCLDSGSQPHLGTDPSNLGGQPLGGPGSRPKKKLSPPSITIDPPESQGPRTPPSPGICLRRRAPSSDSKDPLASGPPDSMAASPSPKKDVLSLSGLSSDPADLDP
row,Structure (SMILES),Kd
1,O=c1[nH]c2ccccc2n1C1CCN(CCCC(c2ccc(F)cc2)c2ccc(F)cc2)CC1 [PIMOZIDE],40 nM

# Target: T1, Voltage-dependent T-type calcium channel subunit alpha-1G
# Assay: Inhibition of T-type alpha1G calcium channel expressed in HEK293 cells by whole-cell patch-clamp method
row,Structure (SMILES),IC50
1,COC(=O)c1coc(CN2CCN(C(=O)CC(c3ccc(F)cc3)c3ccc(Br)cc3)CC2)n1 (centres undefined),830 nM
2,Cc1ccc2nc(CN3CCN(C(=O)CC(c4ccccc4)c4ccc(F)cc4)CC3)oc2c1 (centres undefined),1290 nM
3,COC(=O)c1coc(CN2CCN(C(=O)CC(c3ccccc3)c3ccc(Br)cc3)CC2)n1 (centres undefined),21100 nM
4,COc1ccc(C(CC(=O)N2CCN(Cc3nc4ccc(C)cc4o3)CC2)c2ccccc2)cc1 (centres undefined),2480 nM
5,COC(=O)c1coc(CN2CCN(C(=O)CC(c3ccc(F)cc3)c3ccc(C(F)(F)F)cc3)CC2)n1 (centres undefined),1730 nM
6,COC(=O)c1coc(CN2CCN(C(=O)CC(c3ccc(F)cc3)c3ccc(Cl)cc3)CC2)n1 (centres undefined),8800 nM
7,COC(=O)c1coc(CN2CCN(C(=O)CC(c3ccccc3)c3ccc(C(F)(F)F)cc3)CC2)n1 (centres undefined),17000 nM

# Target: T1, Voltage-dependent T-type calcium channel subunit alpha-1G
# Assay: Inhibition of T-type alpha1G calcium channel expressed in HEK293 cells assessed as Kcl-induced depolarization at 10 uM
# Type: cell-based
# How it was run: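 HEK293 cells stably expressing alpha1G plus Kir2.1, grown in DMEM/10% FBS with penicillin, streptomycin, geneticin and puromycin at 37 °C, 5% CO2; seeded 4 × 10^4 cells/well, used next day. Loaded 60 min at room temperature with 5 µM fluo3/AM and 0.001% Pluronic F-127 in Hepes buffer (pH 7.4). Channels activated by 70 mM KCl with 10 mM CaCl2; rise in intracellular Ca2+ read by FDSS6000 fluorescence.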
row,Structure (SMILES),inhibition
1,COC(=O)c1coc(CN2CCN(C(=O)CC(c3ccc(F)cc3)c3ccc(Br)cc3)CC2)n1 (centres undefined),42.1%
2,O=C(O)c1coc(CN2CCN(C(=O)CC(c3ccc(F)cc3)c3ccc(Cl)cc3)CC2)n1 (centres undefined),3.62%
3,O=C(CC(c1ccc(C(F)(F)F)cc1)c1cccc(F)c1)N1CCN(Cc2nc(C(=O)N3CCOCC3)co2)CC1 (centres undefined),53.4%
4,Cc1ccc2nc(CN3CCN(C(=O)CC(c4ccccc4)c4ccc(F)cc4)CC3)oc2c1 (centres undefined),42.7%
5,COC(=O)c1coc(CN2CCN(C(=O)CC(c3ccc(Br)cc3)c3cccc(F)c3)CC2)n1 (centres undefined),36.6%
6,O=C(CC(c1ccc(Br)cc1)c1cccc(F)c1)N1CCN(Cc2nc(C(=O)N3CCOCC3)co2)CC1 (centres undefined),44.6%
7,COC(=O)c1coc(CN2CCN(C(=O)CC(c3ccccc3)c3ccc(Br)cc3)CC2)n1 (centres undefined),42.8%
8,COc1ccc(C(CC(=O)N2CCN(Cc3nc4ccc(C)cc4o3)CC2)c2ccccc2)cc1 (centres undefined),63.5%
9,Cc1ccc2nc(CN3CCN(C(=O)CC(c4ccc(Cl)cc4)c4cccc(F)c4)CC3)oc2c1 (centres undefined),32.2%
10,Cc1ccc2nc(CN3CCN(C(=O)CC(c4ccccc4)c4ccc(Cl)cc4)CC3)oc2c1 (centres undefined),25.9%
11,O=C(CC(c1ccc(Cl)cc1)c1cccc(F)c1)N1CCN(Cc2nc(C(=O)N3CCOCC3)co2)CC1 (centres undefined),48.6%
12,COC(=O)c1coc(CN2CCN(C(=O)CC(c3ccccc3)c3ccc(OC)cc3)CC2)n1 (centres undefined),22.8%
13,O=C(CC(c1ccc(Cl)cc1)c1cccc(F)c1)N1CCN(Cc2nc(CO)co2)CC1 (centres undefined),19.2%
14,COC(=O)c1coc(CN2CCN(C(=O)CC(c3ccc(F)cc3)c3ccc(OC)cc3)CC2)n1 (centres undefined),24.5%
15,Cc1ccc2nc(CN3CCN(C(=O)CC(c4ccccc4)c4ccc(C(F)(F)F)cc4)CC3)oc2c1 (centres undefined),22.4%
16,O=C(CC(c1ccc(C(F)(F)F)cc1)c1cccc(F)c1)N1CCN(Cc2nc(CO)co2)CC1 (centres undefined),19.2%
17,COc1ccc(C(CC(=O)N2CCN(Cc3nc(C(=O)N4CCOCC4)co3)CC2)c2cccc(F)c2)cc1 (centres undefined),19.7%
18,COC(=O)c1coc(CN2CCN(C(=O)CC(c3ccc(F)cc3)c3ccc(F)cc3)CC2)n1,33.5%
19,COC(=O)c1coc(CN2CCN(C(=O)CC(c3ccccc3)c3ccc(Cl)cc3)CC2)n1 (centres undefined),35%
20,COC(=O)c1coc(CN2CCN(C(=O)CC(c3ccc(C(F)(F)F)cc3)c3cccc(F)c3)CC2)n1 (centres undefined),57.6%
21,Cc1ccc2nc(CN3CCN(C(=O)CC(c4ccc(F)cc4)c4ccc(F)cc4)CC3)oc2c1,30.9%
22,COC(=O)c1coc(CN2CCN(C(=O)CC(c3ccc(OC)cc3)c3cccc(F)c3)CC2)n1 (centres undefined),25.5%
23,O=C(O)c1coc(CN2CCN(C(=O)CC(c3ccc(F)cc3)c3ccc(Br)cc3)CC2)n1 (centres undefined),5.42%

row,Structure (SMILES),inhibition
1,COc1ccc(C(CC(=O)N2CCN(Cc3nc4ccc(C)cc4o3)CC2)c2cccc(F)c2)cc1 (centres undefined),52%
2,O=C(CC(c1ccc(F)cc1)c1cccc(F)c1)N1CCN(Cc2nc(C(=O)N3CCOCC3)co2)CC1 (centres undefined),36.9%
3,Cc1ccc2nc(CN3CCN(C(=O)CC(c4ccc(C(F)(F)F)cc4)c4cccc(F)c4)CC3)oc2c1 (centres undefined),26.4%
4,COC(=O)c1coc(CN2CCN(C(=O)CC(c3ccc(F)cc3)c3ccc(C(F)(F)F)cc3)CC2)n1 (centres undefined),51.8%
5,COc1ccc(C(CC(=O)N2CCN(Cc3nc(CO)co3)CC2)c2cccc(F)c2)cc1 (centres undefined),4.9%
6,COC(=O)c1coc(CN2CCN(C(=O)CC(c3ccc(F)cc3)c3cccc(F)c3)CC2)n1 (centres undefined),44.5%
7,Cc1ccc2nc(CN3CCN(C(=O)CC(c4ccc(F)cc4)c4ccc(C(F)(F)F)cc4)CC3)oc2c1 (centres undefined),9.84%
8,COc1ccc(C(CC(=O)N2CCN(Cc3nc(C(=O)O)co3)CC2)c2ccc(F)cc2)cc1 (centres undefined),7.68%
9,COC(=O)c1coc(CN2CCN(C(=O)CC(c3ccc(Cl)cc3)c3cccc(F)c3)CC2)n1 (centres undefined),24.5%
10,O=C(O)c1coc(CN2CCN(C(=O)CC(c3ccc(F)cc3)c3ccc(F)cc3)CC2)n1,3.84%
11,O=C(CC(c1ccc(F)cc1)c1cccc(F)c1)N1CCN(Cc2nc(CO)co2)CC1 (centres undefined),13.7%
12,COC(=O)c1coc(CN2CCN(C(=O)CC(c3ccc(F)cc3)c3ccc(Cl)cc3)CC2)n1 (centres undefined),45.1%
13,O=C(CC(c1ccc(Br)cc1)c1cccc(F)c1)N1CCN(Cc2nc(CO)co2)CC1 (centres undefined),21.3%
14,Cc1ccc2nc(CN3CCN(C(=O)CC(c4ccc(Br)cc4)c4cccc(F)c4)CC3)oc2c1 (centres undefined),18%
15,Cc1ccc2nc(CN3CCN(C(=O)CC(c4ccccc4)c4ccc(Br)cc4)CC3)oc2c1 (centres undefined),13.6%
16,Cc1ccc2nc(CN3CCN(C(=O)CC(c4ccc(F)cc4)c4ccc(Br)cc4)CC3)oc2c1 (centres undefined),11.2%
17,COC(=O)c1coc(CN2CCN(C(=O)CC(c3ccccc3)c3ccc(F)cc3)CC2)n1 (centres undefined),27.7%
18,Cc1ccc2nc(CN3CCN(C(=O)CC(c4ccc(F)cc4)c4cccc(F)c4)CC3)oc2c1 (centres undefined),44.9%
19,Cc1ccc2nc(CN3CCN(C(=O)CC(c4ccc(F)cc4)c4ccc(Cl)cc4)CC3)oc2c1 (centres undefined),15.5%
20,COc1ccc(C(CC(=O)N2CCN(Cc3nc4ccc(C)cc4o3)CC2)c2ccc(F)cc2)cc1 (centres undefined),23.3%
21,COC(=O)c1coc(CN2CCN(C(=O)CC(c3ccccc3)c3ccc(C(F)(F)F)cc3)CC2)n1 (centres undefined),60.4%
22,O=C(O)c1coc(CN2CCN(C(=O)CC(c3ccc(F)cc3)c3ccc(C(F)(F)F)cc3)CC2)n1 (centres undefined),3.62%

# Target: Voltage-gated inwardly rectifying potassium channel KCNH2 (Homo sapiens, UniProt Q12809)
# Assay: Inhibition of human hERG
# Chain of Voltage-gated inwardly rectifying potassium channel KCNH2 (Q12809 whole entry): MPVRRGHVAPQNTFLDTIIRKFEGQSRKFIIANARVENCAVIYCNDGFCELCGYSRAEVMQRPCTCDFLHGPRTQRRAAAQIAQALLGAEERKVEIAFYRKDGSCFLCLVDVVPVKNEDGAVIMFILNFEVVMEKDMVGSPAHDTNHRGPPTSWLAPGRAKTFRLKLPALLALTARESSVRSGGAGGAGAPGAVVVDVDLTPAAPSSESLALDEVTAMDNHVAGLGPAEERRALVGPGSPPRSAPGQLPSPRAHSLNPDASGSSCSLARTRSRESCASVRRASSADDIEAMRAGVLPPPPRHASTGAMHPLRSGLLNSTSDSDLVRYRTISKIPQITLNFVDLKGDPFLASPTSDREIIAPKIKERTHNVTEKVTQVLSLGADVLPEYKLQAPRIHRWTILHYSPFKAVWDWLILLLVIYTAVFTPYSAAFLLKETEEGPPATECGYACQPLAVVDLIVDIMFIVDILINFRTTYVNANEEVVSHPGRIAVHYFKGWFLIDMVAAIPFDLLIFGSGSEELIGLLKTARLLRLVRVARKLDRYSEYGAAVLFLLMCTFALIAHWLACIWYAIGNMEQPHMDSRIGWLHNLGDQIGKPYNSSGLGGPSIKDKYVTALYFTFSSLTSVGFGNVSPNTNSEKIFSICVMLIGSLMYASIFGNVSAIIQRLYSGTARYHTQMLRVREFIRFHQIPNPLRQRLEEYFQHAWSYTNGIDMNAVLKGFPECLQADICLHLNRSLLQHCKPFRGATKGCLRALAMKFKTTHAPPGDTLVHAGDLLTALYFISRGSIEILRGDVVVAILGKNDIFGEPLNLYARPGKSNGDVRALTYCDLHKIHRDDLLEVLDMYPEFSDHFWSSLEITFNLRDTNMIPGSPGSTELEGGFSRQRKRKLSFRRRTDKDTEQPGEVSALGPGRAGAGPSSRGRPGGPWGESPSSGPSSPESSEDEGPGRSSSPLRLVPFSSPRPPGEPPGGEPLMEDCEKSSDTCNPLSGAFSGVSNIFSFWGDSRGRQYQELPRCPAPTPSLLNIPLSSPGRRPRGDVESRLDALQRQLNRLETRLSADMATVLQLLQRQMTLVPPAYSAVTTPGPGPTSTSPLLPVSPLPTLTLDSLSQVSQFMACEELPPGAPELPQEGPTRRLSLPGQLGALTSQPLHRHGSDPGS
row,Structure (SMILES),IC50
1,COC(=O)c1coc(CN2CCN(C(=O)CC(c3ccc(F)cc3)c3ccc(Br)cc3)CC2)n1 (centres undefined),2230 nM
